ChEMBL document CHEMBL3758165, “In vitro interactions between anidulafungin and nonsteroidal anti-inflammatory drugs on biofilms of Candida spp” (2016)

How the values were obtained:
Assay type in all cases: functional
[1] = test system: Meyerozyma guilliermondii; assay: Antibiofilm activity against Candida guilliermondii a83 by two dimensional checkerboard dilution method in presence of aspirin
Outline: (§1)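 Biofilms were grown on PVC disks from 2 ml of a 1·10^6 cfu/ml cell suspension. Adhesion ran 1.5 h at 37 °C with shaking at 100 rpm. Disks were PBS-washed, then matured 48 h at 37 °C in RPMI 1640 (MOPS, pH 7). Biofilms were washed again and given 24 h at 37 °C of anidulafungin/NSAID checkerboard combinations (NSAID final 0.1 µM–100 mM). Read-out was XTT-menadione (2 h, 37 °C, 490 nm). SMIC was defined as 50% reduction versus drug-free control, from which FICI was calculated. Triplicates were run on different days.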

Nakaseomyces glabratus [2] = assay: Antibiofilm activity against Candida glabrata 18a10 assessed as fractional inhibitory concentration by two dimensional checkerboard dilution method in presence of diclofenac
Outline: (§2)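 Preformed 48 h disk biofilms (RPMI 1640, MOPS pH 7, 37 °C), PBS-washed, exposed 24 h at 37 °C on rocker to two-dimensional checkerboard of anidulafungin plus NSAID in RPMI; NSAID final 0.1 µM to 100 mM. XTT reduction at 490 nm; SMIC = combination giving 50% metabolic reduction versus drug-free control; FIC index calculated; triplicate on different days.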

[3] = test system: Meyerozyma guilliermondii; assay: Antibiofilm activity against Candida guilliermondii ATCC 6260 after 48 hrs by XTT reduction assay relative to control; set-up: scale not given: the % may be the effect or the level left
Outline: (§3)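 Biofilms grown on autoclaved PVC disks: 1·10^6 cfu ml-1 cells, adhesion 1.5 h at 37 °C shaking 100 rpm, PBS wash, then 48 h at 37 °C in RPMI 1640 (MOPS, pH 7). Metabolic activity read by XTT–menadione reduction, 2 h at 37 °C, supernatant formazan at 490 nm, relative to drug-free control; triplicate on different days.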

[4] = test system: Meyerozyma guilliermondii; assay: Antibiofilm activity against Candida guilliermondii ATCC 6260 by two dimensional checkerboard dilution method in presence of diclofenac; outline: as §2
Candida albicans [5] = assay: Antibiofilm activity against Candida albicans ATCC 24433 by two dimensional checkerboard dilution method in presence of ibuprofen; outline: as §2
Candida albicans [6] = assay: Antibiofilm activity against Candida albicans 17a18 assessed as fractional inhibitory concentration by two dimensional checkerboard dilution method in presence of ibuprofen; outline: as §2
Candida albicans [7] = assay: Antibiofilm activity against Candida albicans ATCC 10231 assessed as fractional inhibitory concentration by two dimensional checkerboard dilution method in presence of ibuprofen; outline: as §2
Candida albicans [8] = assay: Antibiofilm activity against Candida albicans ATCC 90028 by two dimensional checkerboard dilution method in presence of diclofenac; outline: as §2
Candida albicans [9] = assay: Antibiofilm activity against Candida albicans ATCC 10231 assessed as fractional inhibitory concentration by two dimensional checkerboard dilution method in presence of diclofenac; outline: as §2
Candida albicans [10] = assay: Antibiofilm activity against Candida albicans ATCC 90028 assessed as fractional inhibitory concentration by two dimensional checkerboard dilution method in presence of diclofenac; outline: as §2
Nakaseomyces glabratus [11] = assay: Antibiofilm activity against Candida glabrata ATCC 15126 by two dimensional checkerboard dilution method in presence of ibuprofen; outline: as §2
Nakaseomyces glabratus [12] = assay: Antibiofilm activity against Candida glabrata 18a10 assessed as fractional inhibitory concentration by two dimensional checkerboard dilution method in presence of aspirin; outline: as §2
Nakaseomyces glabratus [13] = assay: Antibiofilm activity against Candida glabrata ATCC 15126 by two dimensional checkerboard dilution method in presence of diclofenac; outline: as §2
Nakaseomyces glabratus [14] = assay: Antibiofilm activity against Candida glabrata ATCC 15126 by two dimensional checkerboard dilution method in presence of aspirin; outline: as §2
Candida albicans [15] = assay: Antibiofilm activity against Candida albicans 17a18 after 48 hrs by XTT reduction assay relative to control; set-up: scale not given: the % may be the effect or the level left; outline: as §3
Candida albicans [16] = assay: Antibiofilm activity against Candida albicans ATCC 24433 by two dimensional checkerboard dilution method in presence of aspirin; outline: as §2
Candida albicans [17] = assay: Antibiofilm activity against Candida albicans ATCC 90028 by two dimensional checkerboard dilution method in presence of aspirin; outline: as §2
[18] = test system: Meyerozyma guilliermondii; assay: Antibiofilm activity against Candida guilliermondii ATCC 6260 by two dimensional checkerboard dilution method in presence of aspirin; outline: as §2
[19] = test system: Meyerozyma guilliermondii; assay: Antibiofilm activity against Candida guilliermondii a410 by two dimensional checkerboard dilution method in presence of ibuprofen; outline: as §1
[20] = test system: Meyerozyma guilliermondii; assay: Antibiofilm activity against Candida guilliermondii a410 by two dimensional checkerboard dilution method in presence of aspirin; outline: as §1
[21] = test system: Meyerozyma guilliermondii; assay: Antibiofilm activity against Candida guilliermondii a410 after 48 hrs by XTT reduction assay relative to control; set-up: scale not given: the % may be the effect or the level left; outline: as §3
Nakaseomyces glabratus [22] = assay: Antibiofilm activity against Candida glabrata ATCC 15126 assessed as fractional inhibitory concentration by two dimensional checkerboard dilution method in presence of ibuprofen; outline: as §2
Candida albicans [23] = assay: Antibiofilm activity against Candida albicans ATCC 10231 by two dimensional checkerboard dilution method in presence of aspirin; outline: as §2
Nakaseomyces glabratus [24] = assay: Antibiofilm activity against Candida glabrata 18a10 by two dimensional checkerboard dilution method in presence of diclofenac; outline: as §2
Candida albicans [25] = assay: Antibiofilm activity against Candida albicans ATCC 24433 by two dimensional checkerboard dilution method in presence of diclofenac; outline: as §2
[26] = test system: Meyerozyma guilliermondii; assay: Antibiofilm activity against Candida guilliermondii a83 assessed as fractional inhibitory concentration by two dimensional checkerboard dilution method in presence of aspirin; outline: as §1
Nakaseomyces glabratus [27] = assay: Antibiofilm activity against Candida glabrata 18a10 assessed as fractional inhibitory concentration by two dimensional checkerboard dilution method in presence of ibuprofen; outline: as §2
[28] = test system: Meyerozyma guilliermondii; assay: Antibiofilm activity against Candida guilliermondii ATCC 6260 by two dimensional checkerboard dilution method in presence of ibuprofen; outline: as §2
Nakaseomyces glabratus [29] = assay: Antibiofilm activity against Candida glabrata 18a10 after 48 hrs by XTT reduction assay relative to control; set-up: scale not given: the % may be the effect or the level left; outline: as §3
[30] = test system: Meyerozyma guilliermondii; assay: Antibiofilm activity against Candida guilliermondii a83 by two dimensional checkerboard dilution method in presence of diclofenac; outline: as §1
Candida albicans [31] = assay: Antibiofilm activity against Candida albicans ATCC 24433 at 1 mM after 24 hrs by XTT reduction assay relative to control; set-up: scale not given: the % may be the effect or the level left
Outline: (§4)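 Biofilms grown on sterilized PVC disks: 1·10^6 cfu/ml Candida cells adhered for 1.5 h at 37 °C with shaking, washed with PBS, then matured 48 h at 37 °C in RPMI 1640 (MOPS, pH 7). Preformed biofilms were washed and exposed to drug, alone or in two-dimensional checkerboard combination, in RPMI 1640 for 24 h at 37 °C on a rocker.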

[32] = test system: Meyerozyma guilliermondii; assay: Antibiofilm activity against Candida guilliermondii a410 at 1 mM after 24 hrs by XTT reduction assay relative to control; set-up: scale not given: the % may be the effect or the level left; outline: as §4
Candida albicans [33] = assay: Antibiofilm activity against Candida albicans ATCC 90028 at 0.1 uM to 100 mM after 48 hrs by XTT reduction assay relative to control; set-up: scale not given: the % may be the effect or the level left; outline: as §4
[34] = test system: Meyerozyma guilliermondii; assay: Antibiofilm activity against Candida guilliermondii a410 at 0.1 uM to 100 mM after 48 hrs by XTT reduction assay relative to control; set-up: scale not given: the % may be the effect or the level left; outline: as §4
Candida albicans [35] = assay: Antibiofilm activity against Candida albicans ATCC 10231 at 1 mM after 24 hrs by XTT reduction assay relative to control; set-up: scale not given: the % may be the effect or the level left; outline: as §4
[36] = test system: Meyerozyma guilliermondii; assay: Antibiofilm activity against Candida guilliermondii ATCC 6260 at 0.2 mM after 24 hrs by XTT reduction assay relative to control; set-up: scale not given: the % may be the effect or the level left; outline: as §4

With `CCCCCOc1ccc(-c2ccc(-c3ccc(C(=O)N[C@@H]4C[C@@H](O)[C@@H](O)NC(=O)[C@@H]5[C@@H](O)[C@@H](C)CN5C(=O)[C@H]([C@@H](C)O)NC(=O)[C@H]([C@H](O)[C@@H](O)c5ccc(O)cc5)NC(=O)[C@@H]5C[C@@H](O)CN5C(=O)[C@H]([C@H](C)O)NC4=O)cc3)cc2)cc1` as the molecule, how does the MIC [1] read?
The MIC was 0.1 µg/mL.

What about the Ratio (Nakaseomyces glabratus [2]) of the same molecule?
The Ratio was 0.1.

And the Activity [3]?
The Activity was 51.21%.

And the MIC [4]?
Its MIC is 0.1 µg/mL.

And the MIC (Candida albicans [5])?
The MIC was 0.4 µg/mL.

What about the Ratio (Candida albicans [6]) of the same molecule?
The Ratio was 0.2.

What about the Ratio (Candida albicans [7]) of the same molecule?
The Ratio was 0.2.

What about the MIC (Candida albicans [8]) of the same molecule?
The MIC was 0.1 µg/mL.

What about the Ratio (Candida albicans [9]) of the same molecule?
The Ratio was 0.05.

And the Ratio (Candida albicans [10])?
The Ratio was 0.05.

What about the MIC (Nakaseomyces glabratus [11]) of the same molecule?
The MIC was 0.1 µg/mL.

And the Ratio (Nakaseomyces glabratus [12])?
The Ratio was 0.05.

And the MIC (Nakaseomyces glabratus [13])?
Its MIC is 0.2 µg/mL.

And the MIC (Nakaseomyces glabratus [14])?
Its MIC is 0.1 µg/mL.

And the Activity (Candida albicans [15])?
Its Activity is 29.31%.

And the MIC (Candida albicans [16])?
The MIC was 0.1 µg/mL.

And the MIC (Candida albicans [17])?
Its MIC is 0.1 µg/mL.

And the MIC [18]?
Its MIC is 0.1 µg/mL.

And the MIC [19]?
The MIC was 0.4 µg/mL.

And the MIC [20]?
The MIC was 0.1 µg/mL.

What about the Activity [21] of the same molecule?
The Activity was 45.62%.

What about the Ratio (Nakaseomyces glabratus [22]) of the same molecule?
Its Ratio is 0.05.

And the MIC (Candida albicans [23])?
The MIC was 0.1 µg/mL.

And the MIC (Nakaseomyces glabratus [24])?
Its MIC is 0.2 µg/mL.

And the MIC (Candida albicans [25])?
The MIC was 0.1 µg/mL.

And the Ratio [26]?
Its Ratio is 0.05.

What about the Ratio (Nakaseomyces glabratus [27]) of the same molecule?
Its Ratio is 0.05.

And the MIC [28]?
The MIC was 0.4 µg/mL.

And the Activity (Nakaseomyces glabratus [29])?
The Activity was 37.42%.

What about the MIC [30] of the same molecule?
Its MIC is 0.2 µg/mL.

What does the source list for `CC(=O)Oc1ccccc1C(=O)O` [ASPIRIN]?
Activity (Candida albicans [31]): 48.75%; Activity [32]: 43.25%

With `O=C([O-])Cc1ccccc1Nc1c(Cl)cccc1Cl.[Na+]` [DICLOFENAC SODIUM] as the molecule, how does the Activity (Candida albicans [33]) read?
The Activity was 51.15%.

And the Activity [34]?
Its Activity is 58.69%.

What does the source list for `CC(C)Cc1ccc(C(C)C(=O)O)cc1` (stereo unspecified) [IBUPROFEN]?
Activity (Candida albicans [35]): 16.26%; Activity [36]: 64.43%
